Results from ChEMBL document CHEMBL1148638, “Aminopyridine-based c-Jun N-terminal kinase inhibitors with cellular activity and minimal cross-kinase activity” (J Med Chem, 2006).
pIC50, pKi: −log10 of the molar value.

Assays:
[1] = target: Mitogen-activated protein kinase 9 (Homo sapiens, UniProt P45984); test: Inhibition of JNK2-mediated ATF2 phosphorylation
[2] = target: Mitogen-activated protein kinase 8 (Homo sapiens, UniProt P45983); test: Inhibition of JNK1-mediated ATF2 phosphorylation
[3] = target: c-Jun N-terminal kinase, JNK (Homo sapiens, UniProt P45983+P53779+P45984); test: Inhibition of cJun phosphorylation in HepG2 cell line
[4] = Cmax in po dosed Sprague-Dawley rat; type: ADME, organism-based; design: route oral; conditions: in vivo
Method in brief: (§1)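 Sprague-Dawley rats were dosed orally. Oral half-life is reported in hours and Cmax as the maximum plasma concentration in µM. AUC is total oral exposure from t = 0 to t = ∞, in µg·h/mL.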

[5] = Volume of distribution at steady state in iv dosed Sprague-Dawley rat; type: ADME, organism-based; conditions: in vivo, read-out: Vss
[6] = target: T1, Calcium/calmodulin-dependent protein kinase type IV (Homo sapiens, UniProt Q16566); test: Inhibition of CaMK4
T1 sequence (Q16566 whole entry): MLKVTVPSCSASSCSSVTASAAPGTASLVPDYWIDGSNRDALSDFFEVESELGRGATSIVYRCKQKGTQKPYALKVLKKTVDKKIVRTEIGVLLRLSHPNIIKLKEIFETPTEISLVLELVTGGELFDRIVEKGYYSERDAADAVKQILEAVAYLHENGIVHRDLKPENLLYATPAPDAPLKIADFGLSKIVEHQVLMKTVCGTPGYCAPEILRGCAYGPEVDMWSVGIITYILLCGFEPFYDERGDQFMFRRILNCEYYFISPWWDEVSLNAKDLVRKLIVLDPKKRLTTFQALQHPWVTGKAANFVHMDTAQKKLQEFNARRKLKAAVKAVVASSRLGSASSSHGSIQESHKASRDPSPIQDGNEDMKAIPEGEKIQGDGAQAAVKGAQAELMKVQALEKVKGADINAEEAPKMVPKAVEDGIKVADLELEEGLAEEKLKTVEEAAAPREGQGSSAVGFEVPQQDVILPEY
Method in brief: (§2)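 Recombinant kinases were commercial, or baculovirus-expressed and purified by His-tag or GST affinity. Each was incubated 1 h with biotinylated substrate peptide (2 µM), γ-[33P]-ATP (5 µM) and inhibitor (3-10000 nM, 2% DMSO) in 25 mM Hepes pH 7.5, 10 mM MgCl2, Na3VO4. Reactions were stopped with EDTA/NaCl and read by streptavidin FlashPlate capture. IC50 came from titrations, converted to Ki by Cheng-Prusoff.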

[7] = Volume of distribution in iv dosed Sprague-Dawley rat; type: ADME, organism-based; conditions: in vivo, read-out: Vdss
[8] = AUC in po dosed Sprague-Dawley rat; type: ADME, organism-based; conditions: plasma; method in brief: as §1
[9] = target: T2, Serine/threonine-protein kinase Sgk1 (Homo sapiens, UniProt O00141); test: Inhibition of SGK
T2 sequence (O00141 whole entry): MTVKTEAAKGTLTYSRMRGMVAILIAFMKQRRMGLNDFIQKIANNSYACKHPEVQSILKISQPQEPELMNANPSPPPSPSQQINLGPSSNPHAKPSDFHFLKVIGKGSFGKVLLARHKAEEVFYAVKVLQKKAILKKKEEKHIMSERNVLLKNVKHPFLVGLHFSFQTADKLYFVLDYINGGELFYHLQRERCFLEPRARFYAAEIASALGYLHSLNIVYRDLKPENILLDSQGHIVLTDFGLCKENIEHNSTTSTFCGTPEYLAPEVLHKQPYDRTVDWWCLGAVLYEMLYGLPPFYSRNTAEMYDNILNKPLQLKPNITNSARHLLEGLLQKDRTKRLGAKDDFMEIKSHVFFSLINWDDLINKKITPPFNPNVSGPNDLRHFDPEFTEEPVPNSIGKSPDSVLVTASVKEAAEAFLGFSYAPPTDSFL

[10] = Half life in iv dosed Sprague-Dawley rat; type: ADME, organism-based; conditions: in vivo
Method in brief: (§3)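 Sprague-Dawley rats received 5 mg/kg intravenously. Half-life is reported in hours. AUC is total drug exposure after iv dosing, from t = 0 to t = ∞, in µg·h/mL.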

[11] = Tmax in po dosed Sprague-Dawley rat; type: ADME, organism-based; conditions: in vivo
[12] = Oral bioavailability in Sprague-Dawley rat; type: ADME, organism-based; conditions: in vivo
Activated CDC42 kinase 1 = Activated CDC42 kinase 1 (Homo sapiens, UniProt Q07912); test: Inhibition of CDC42; method in brief: as §2
[13] = Plasma clearance in iv dosed Sprague-Dawley rat; type: ADME, organism-based
[14] = Half life in po dosed Sprague-Dawley rat; type: ADME, organism-based; conditions: in vivo; method in brief: as §1
[15] = AUC in iv dosed Sprague-Dawley rat; type: ADME, organism-based; conditions: plasma; method in brief: as §3

Sequence of Mitogen-activated protein kinase 9 (P45984 whole entry): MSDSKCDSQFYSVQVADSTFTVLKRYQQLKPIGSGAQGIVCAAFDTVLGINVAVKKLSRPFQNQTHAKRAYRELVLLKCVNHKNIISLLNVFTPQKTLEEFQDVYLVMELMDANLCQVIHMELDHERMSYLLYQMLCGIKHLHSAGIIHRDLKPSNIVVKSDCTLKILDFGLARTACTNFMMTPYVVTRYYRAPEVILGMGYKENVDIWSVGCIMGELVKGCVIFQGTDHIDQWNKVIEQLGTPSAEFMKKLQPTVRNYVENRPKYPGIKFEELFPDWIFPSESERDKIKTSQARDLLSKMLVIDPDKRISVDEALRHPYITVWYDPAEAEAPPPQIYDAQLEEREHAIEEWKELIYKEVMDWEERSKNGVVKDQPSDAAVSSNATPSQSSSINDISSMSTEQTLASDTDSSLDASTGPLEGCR
Sequence of Mitogen-activated protein kinase 8 (P45983 whole entry): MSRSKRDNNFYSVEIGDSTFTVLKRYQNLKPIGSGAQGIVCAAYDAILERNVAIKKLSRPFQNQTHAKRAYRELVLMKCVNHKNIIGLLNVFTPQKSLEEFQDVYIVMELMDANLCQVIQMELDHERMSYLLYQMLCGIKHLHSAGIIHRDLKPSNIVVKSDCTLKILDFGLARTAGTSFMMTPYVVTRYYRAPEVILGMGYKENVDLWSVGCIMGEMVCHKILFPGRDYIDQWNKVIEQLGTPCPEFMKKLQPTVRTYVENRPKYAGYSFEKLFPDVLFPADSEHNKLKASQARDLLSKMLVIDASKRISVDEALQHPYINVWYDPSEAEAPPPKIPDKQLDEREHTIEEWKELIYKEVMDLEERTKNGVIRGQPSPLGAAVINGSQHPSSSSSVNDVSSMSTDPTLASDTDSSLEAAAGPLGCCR
Sequence of Activated CDC42 kinase 1 (Q07912 whole entry): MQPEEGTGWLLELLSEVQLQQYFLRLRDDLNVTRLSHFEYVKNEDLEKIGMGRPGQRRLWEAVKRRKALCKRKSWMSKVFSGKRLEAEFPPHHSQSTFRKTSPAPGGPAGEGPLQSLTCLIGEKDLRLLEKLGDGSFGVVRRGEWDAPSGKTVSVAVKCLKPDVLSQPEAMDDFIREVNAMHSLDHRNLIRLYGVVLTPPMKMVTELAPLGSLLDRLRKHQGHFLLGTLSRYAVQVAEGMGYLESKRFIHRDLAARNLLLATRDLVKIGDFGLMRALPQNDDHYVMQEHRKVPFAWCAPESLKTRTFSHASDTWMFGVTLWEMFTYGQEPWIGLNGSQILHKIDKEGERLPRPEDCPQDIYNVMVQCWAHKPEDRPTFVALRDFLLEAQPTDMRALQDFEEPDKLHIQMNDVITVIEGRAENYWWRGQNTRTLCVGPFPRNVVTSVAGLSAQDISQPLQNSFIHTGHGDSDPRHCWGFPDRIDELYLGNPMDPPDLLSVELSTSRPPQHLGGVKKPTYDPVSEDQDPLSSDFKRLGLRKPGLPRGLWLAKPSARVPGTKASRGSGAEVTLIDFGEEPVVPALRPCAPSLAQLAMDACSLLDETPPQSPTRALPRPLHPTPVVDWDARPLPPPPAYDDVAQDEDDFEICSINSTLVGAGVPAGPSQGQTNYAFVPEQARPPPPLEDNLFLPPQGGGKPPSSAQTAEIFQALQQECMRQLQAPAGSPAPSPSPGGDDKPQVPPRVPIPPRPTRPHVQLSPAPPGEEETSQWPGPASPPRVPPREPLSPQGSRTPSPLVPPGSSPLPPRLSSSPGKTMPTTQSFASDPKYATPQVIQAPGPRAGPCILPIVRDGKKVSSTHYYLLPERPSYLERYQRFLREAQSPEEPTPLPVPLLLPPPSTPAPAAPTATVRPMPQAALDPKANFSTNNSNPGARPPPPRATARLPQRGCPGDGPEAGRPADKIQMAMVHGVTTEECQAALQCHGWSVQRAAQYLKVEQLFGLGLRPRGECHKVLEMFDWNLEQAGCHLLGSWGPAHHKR

SMILES | pIC50 [1] | pIC50 [2] | other results
CCCCNCC(=O)Nc1cc(N)c(C#N)c(OCC)n1 | < 5.00 | 5.20 | –
COc1ccc(OC)c(CC(=O)Nc2cc(N)c(C#N)c(Br)n2)c1 | < 5.00 | 5.77 | –
CCOc1nc(NC(=O)CN2CCC(C(=O)NC(C)C)CC2)cc(N)c1C#N | 6.89 | 7.06 | EC50 [3]: 3900 nM
CCOc1nc(NC(=O)Cc2cccc(OC)c2)cc(N)c1C#N | 6.51 | 6.68 | EC50 [3]: 2500 nM
COc1cc(S(C)(=O)=O)c(OC)cc1CC(=O)Nc1cc(N)c(C#N)c(OC(C)C)n1 | – | – | Cmax [4]: 80 nM; Vd [5]: 1.6 L/kg; pKi [6]: < 5.07; Vd [7]: 8.6 L/kg; AUC [8]: 120 ng·h/mL; pKi [9]: < 5.03; half-life [10]: 2 h; Tmax [11]: 0.75 h; bioavailability [12]: 5.7%; pKi (Activated CDC42 kinase 1): < 5.02; clearance [13]: 50 mL/min/kg; half-life [14]: 2.9 h; AUC [15]: 2200 ng·h/mL
CCOc1nc(NC(=O)CN(CC)CC)cc(N)c1C#N | 5.20 | 5.57 | –
CCOc1cc(NC(C)=O)nc(N)c1C#N | < 5.00 | < 5.00 | –
CCOc1nc(NC(=O)OC)cc(N)c1C#N | < 5.00 | < 5.00 | –
CCCCC(=O)Nc1cc(N)c(C#N)c(OCC)n1 | 6.16 | 6.46 | –
CCOc1nc(NC(=O)Cc2ccc(OC)cc2)cc(N)c1C#N | 6.56 | 6.74 | EC50 [3]: 1400 nM
CC(=O)Nc1cc(N)c(C#N)c(NC(C)C)n1 | 5.52 | 6.04 | –
CC(=O)Nc1cc(N)c(C#N)c(OCCC(=O)O)n1 | 5.31 | 5.32 | –
CCOc1nc(NC(=O)Cc2cc(OC)c(NC(C)=O)cc2OC)cc(N)c1C#N | 7.59 | 7.46 | EC50 [3]: 280 nM
CCNC(=O)Nc1cc(N)c(C#N)c(OCC)n1 | < 5.00 | < 5.00 | –
CCOc1nc(NC(=O)Cc2cc(Br)ccc2Br)cc(N)c1C#N | < 5.00 | 5.52 | –
CC(=O)Nc1cc(N)c(C#N)c(OC2CCOC2)n1 (stereo not drawn) | 5.54 | 6.05 | –
COc1nc(NC(C)=O)cc(N)c1C#N | 5.35 | 5.66 | –
CCCCC(=O)Nc1nc(OCC)c(C#N)c(N)c1Cl | < 5.00 | < 5.00 | –
CCOc1nc(NC(=O)Cc2ccccc2)cc(N)c1C#N | 6.11 | 6.24 | –
CCOc1nc(NC(=O)Cc2cccc(Cl)c2)cc(N)c1C#N | 6.05 | 6.52 | –
CCOc1nc(NC(=O)Cc2ccc(C)cc2)cc(N)c1C#N | 6.44 | 6.72 | EC50 [3]: 3400 nM
CCOc1nc(NC(=O)CN2CCOCC2)cc(N)c1C#N | 5.92 | 6.57 | –
COc1ccc(OC)c(CC(=O)Nc2cc(N)c(C#N)c(OCCS(C)(=O)=O)n2)c1 | 6.13 | 6.40 | –
CCOc1nc(NC(=O)Cc2ccccc2OC)cc(N)c1C#N | 6.59 | 6.92 | EC50 [3]: 1400 nM
COCCOc1nc(NC(=O)Cc2cc(OC)ccc2OC)cc(N)c1C#N | 6.57 | 6.96 | EC50 [3]: 1400 nM
CCOc1cccc(NC(C)=O)n1 | < 5.00 | – | –

SMILES | pIC50 [1] | pIC50 [2] | other results
CCNc1nc(NC(C)=O)cc(N)c1C#N | < 5.00 | 5.62 | –
CCOc1nc(NC(=O)Cc2cccc(C)c2)cc(N)c1C#N | 6.10 | 6.38 | –
CC(=O)Nc1cc(N)c(C#N)c(OCCN(C)C)n1 | < 5.00 | < 5.00 | –
CCOc1nc(NC(=O)Cc2ccccc2C)cc(N)c1C#N | 6.13 | 6.40 | –
CCOc1nc(NC(=O)Cc2cc(C)ccc2C)cc(N)c1C#N | < 5.00 | 5.36 | –
CCOc1nc(NC(=O)C(C)C)cc(N)c1C#N | 5.08 | 5.40 | –
CCCCNC(=O)C1CCN(CC(=O)Nc2cc(N)c(C#N)c(OCC)n2)CC1 | 6.74 | 7.16 | EC50 [3]: > 10000 nM
CCOc1nc(NC(C)=O)cc(C)c1C#N | < 5.00 | < 5.00 | –
COc1ccc(OC)c(CC(=O)Nc2cc(N)c(C#N)c(OCCO)n2)c1 | 6.62 | 7.13 | EC50 [3]: 1600 nM
CCCN(CCO)CC(=O)Nc1cc(N)c(C#N)c(OCC)n1 | 6.13 | 6.80 | EC50 [3]: 5500 nM
CCOc1nc(NCCc2cc(OC)ccc2OC)cc(N)c1C#N | < 5.00 | < 5.00 | –
CCCCC(=O)N(C)c1cc(N)c(C#N)c(OCC)n1 | < 5.00 | < 5.00 | –
CCOc1nc(NC(=O)CN2CCCCC2)cc(N)c1C#N | 5.47 | 6.29 | –
COc1ccc(OC)c(CC(=O)Nc2cc(N)c(C#N)cn2)c1 | 5.29 | 5.59 | –
CCOc1nc(NC(=O)Cc2ccccc2Cl)cc(N)c1C#N | 5.31 | 5.96 | –
CCOc1nc(NC(=O)CN2CCC(O)CC2)cc(N)c1C#N | 6.19 | 6.52 | –
CC(=O)Nc1cc(N)c(C#N)c(OC(C)C)n1 | 6.33 | 6.51 | –
CCCCN(CCCC)CC(=O)Nc1cc(N)c(C#N)c(OCC)n1 | < 5.00 | 5.46 | –
CCOc1nc(NC(=O)CC(C)C)cc(N)c1C#N | 5.46 | 5.85 | –
CCCc1nc(NC(C)=O)cc(N)c1C#N | < 5.00 | < 5.00 | –
CCOc1nc(NC(=O)Cc2cc(OC)c(Br)cc2OC)cc(N)c1C#N | 6.80 | – | EC50 [3]: 890 nM
CCOc1nc(NC(=O)Cc2cc(OC)c([N+](=O)[O-])cc2OC)cc(N)c1C#N | 7.00 | 7.16 | EC50 [3]: 910 nM
CCOc1nc(NC(=O)Cc2ccc(Cl)cc2)cc(N)c1C#N | 6.21 | 6.24 | –
CCCCSc1nc(NC(C)=O)cc(N)c1C#N | < 5.00 | 5.05 | –
CCCCOc1nc(NC(C)=O)cc(N)c1C#N | 5.33 | 5.68 | –
